Activity calls are given as the source filed them. The rule behind the calls is not given here.
Assays:
Mus musculus [1] = organism: Mus musculus; experiment: Analgesic activity in mouse by Eddy hot-plate method; type: functional
Rhesus monkey [2] = experiment: Toxicity in rhesus monkey assessed as physical drug dependence liability at 2 to 4 mg/kg by single dose suppression analysis; type: organism-based, Macaca mulatta; design: dose 2-4 mg/kg; settings: in vivo
Method in brief: (§1)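 Rhesus monkeys addicted to morphine; single-dose suppression study scoring whether the test dose supports morphine dependence, i.e. suppresses withdrawal signs. Dose range 2-4 or 2-8 mg/kg, as given in each line.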

Mus musculus [3] = experiment: Analgesic activity in sc dosed mouse by Eddy hot-plate method; type: functional
Rhesus monkey [4] = experiment: Psychotomimetic activity in morphine-dependent nonwithdrawn rhesus monkey assessed as antagonist activity by measuring precipitation of withdrawal symptoms at 2 to 4 mg/kg; type: organism-based, Macaca mulatta; design: dose 2-4 mg/kg; settings: in vivo
Rhesus monkey [5] = experiment: Psychotomimetic activity in morphine-dependent nonwithdrawn rhesus monkey assessed as antagonist activity by measuring precipitation of withdrawal symptoms at 2 to 8 mg/kg; type: organism-based, Macaca mulatta; design: dose 2-8 mg/kg; settings: in vivo
Rhesus monkey [6] = experiment: Toxicity in rhesus monkey assessed as physical drug dependence liability at 2 to 8 mg/kg by single dose suppression analysis; type: organism-based, Macaca mulatta; design: dose 2-8 mg/kg; settings: in vivo; method in brief: as §1

`CN1CCC2CC(C1)c1ccccc12` (configuration not stated) was tested, and the ED50 (Mus musculus [1]) was 4.2 mg/kg, the Activity (Rhesus monkey [2]) was “Non-toxic” and the ED50 (Mus musculus [3]) was 8.2 mg/kg. For the same compound, the Activity (Rhesus monkey [4]) was “Non-toxic”.

In the case of `c1ccc(CCN2CCC3CC(C2)c2ccccc23)cc1` (configuration not stated), the ED50 (Mus musculus [1]) is reported as 8.8 mg/kg.

For `CCCN1CCC2CC(C1)c1ccccc12` (configuration not stated), the ED50 (Mus musculus [1]) was 16.2 mg/kg.

Compound `CN1CC[C@]23c4c5ccc(O)c4O[C@H]2[C@@H](O)C=C[C@H]3[C@H]1C5` [MORPHINE] has an ED50 (Mus musculus [1]) of 1.2 mg/kg.

In the case of `CN1CCC2CC1Cc1ccccc12` (configuration not stated), the ED50 (Mus musculus [1]) is reported as 11.2 mg/kg.

`COc1ccc2c3c1O[C@H]1[C@@H](O)C=C[C@H]4[C@@H](C2)N(C)CC[C@@]341` [CODEINE] showed an ED50 (Mus musculus [1]) of 7.5 mg/kg.

In the case of `c1ccc2c(c1)C1CCNCC2C1` (configuration not stated), the ED50 (Mus musculus [1]) is reported as 4.9 mg/kg, the Activity (Rhesus monkey [5]) is reported as “Non-toxic” and the ED50 (Mus musculus [3]) is reported as 6.1 mg/kg. The Activity (Rhesus monkey [6]) was “Non-toxic”.

Work on `CC1CCN(C)CCc2ccc(O)cc21` (configuration not stated) yielded an ED50 (Mus musculus [1]) of 12.5 mg/kg.

Compound `CN1CC[C@@H]2CC1Cc1ccc(O)cc12` has an ED50 (Mus musculus [1]) of 4.5 mg/kg.

Work on `C=CCN1CCC2CC(C1)c1ccccc12` (configuration not stated) yielded an ED50 (Mus musculus [1]) of 19.4 mg/kg.

For `CC(C)=CCN1CCC2CC(C1)c1ccccc12` (configuration not stated), the ED50 (Mus musculus [1]) was “inactive”.

Reference: ChEMBL document CHEMBL3244196, “Synthesis and analgetic activity of 1,2,3,4,5,6-hexahydro-1,6-methano-3-benzozocines” (J Med Chem, 1978)
